Experimental data taken from ChEMBL document CHEMBL4715736, “Identification of anticancer agents based on the thieno[2,3-b]pyridine and 1H-pyrazole molecular scaffolds” (2016).

Test system: CCRF-CEM
Test: Growth inhibition of human CCRF-CEM cells assessed as cell growth at 0.01 uM incubated for 48 hrs by sulforhodamine B assay relative to control
Type: functional
Details: read-out: Activity
Outline: (§1)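 NCI Developmental Therapeutics Program NCI60 panel. Compounds that were active in the 10 µM one-dose screen went on to dose–response testing. Growth at each concentration is expressed relative to untreated control (100%). GI50 (concentration giving 50% of maximal inhibition of proliferation) and TGI (concentration giving total growth inhibition) were derived from the curves.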

SMILES	growth at 0.01 µM [%]
CCc1cccc(C)c1NC(=O)c1sc2nc3c(cc2c1N)C(=O)CCC3	97

Test system: NCI-H226
Test: Growth inhibition of human NCI-H226 cells assessed as cell growth at 0.01 uM incubated for 48 hrs by sulforhodamine B assay relative to control
Type: functional
Details: read-out: Activity

SMILES	growth at 0.01 µM [%]
CCc1cccc(C)c1NC(=O)c1sc2nc3c(cc2c1N)C(=O)CCC3	96

Test system: SK-MEL-28
Test: Growth inhibition of human SK-MEL-28 cells assessed as cell growth at 0.01 uM incubated for 48 hrs by sulforhodamine B assay relative to control
Type: functional
Details: read-out: Activity

SMILES	growth at 0.01 µM [%]
CCc1cccc(C)c1NC(=O)c1sc2nc3c(cc2c1N)C(=O)CCC3	90

Test system: HOP-92
Test: Growth inhibition of human HOP-92 cells assessed as cell growth at 0.1 uM incubated for 48 hrs by sulforhodamine B assay relative to control
Type: functional
Details: read-out: Activity

SMILES	growth at 0.1 µM [%]
CCc1cccc(C)c1NC(=O)c1sc2nc3c(cc2c1N)C(=O)CCC3	70

Test system: NCI-H23
Test: Growth inhibition of human NCI-H23 cells assessed as cell growth at 0.1 uM incubated for 48 hrs by sulforhodamine B assay relative to control
Type: functional
Details: read-out: Activity

SMILES	growth at 0.1 µM [%]
CCc1cccc(C)c1NC(=O)c1sc2nc3c(cc2c1N)C(=O)CCC3	100

Test system: HCC 2998
Test: Growth inhibition of human HCC 2998 cells assessed as cell growth at 0.1 uM incubated for 48 hrs by sulforhodamine B assay relative to control
Type: functional
Details: read-out: Activity
Outline: as §1

SMILES	growth at 0.1 µM [%]
CCc1cccc(C)c1NC(=O)c1sc2nc3c(cc2c1N)C(=O)CCC3	100

Test system: HCT-116
Test: Growth inhibition of human HCT-116 cells assessed as cell growth at 0.1 uM incubated for 48 hrs by sulforhodamine B assay relative to control
Type: functional
Details: read-out: Activity

SMILES	growth at 0.1 µM [%]
CCc1cccc(C)c1NC(=O)c1sc2nc3c(cc2c1N)C(=O)CCC3	96

Test system: U-251
Test: Growth inhibition of human U-251 cells assessed as cell growth at 0.1 uM incubated for 48 hrs by sulforhodamine B assay relative to control
Type: functional
Details: read-out: Activity

SMILES	growth at 0.1 µM [%]
CCc1cccc(C)c1NC(=O)c1sc2nc3c(cc2c1N)C(=O)CCC3	90

Test system: SK-MEL-5
Test: Growth inhibition of human SK-MEL-5 cells assessed as cell growth at 0.1 uM incubated for 48 hrs by sulforhodamine B assay relative to control
Type: functional
Details: read-out: Activity

SMILES	growth at 0.1 µM [%]
CCc1cccc(C)c1NC(=O)c1sc2nc3c(cc2c1N)C(=O)CCC3	89

Test system: RXF 393
Test: Growth inhibition of human RXF 393 cells assessed as cell growth at 0.1 uM incubated for 48 hrs by sulforhodamine B assay relative to control
Type: functional
Details: read-out: Activity

SMILES	growth at 0.1 µM [%]
CCc1cccc(C)c1NC(=O)c1sc2nc3c(cc2c1N)C(=O)CCC3	74

Test system: PC-3
Test: Growth inhibition of human PC-3 cells assessed as cell growth at 0.1 uM incubated for 48 hrs by sulforhodamine B assay relative to control
Type: functional
Details: read-out: Activity

SMILES	growth at 0.1 µM [%]
CCc1cccc(C)c1NC(=O)c1sc2nc3c(cc2c1N)C(=O)CCC3	87

Test system: MDA-MB-231
Test: Growth inhibition of human MDA-MB-231 cells assessed as cell growth at 0.1 uM incubated for 48 hrs by sulforhodamine B assay relative to control
Type: functional
Details: read-out: Activity

SMILES	growth at 0.1 µM [%]
CCc1cccc(C)c1NC(=O)c1sc2nc3c(cc2c1N)C(=O)CCC3	100

Test system: T47D
Test: Growth inhibition of human T47D cells assessed as cell growth at 0.1 uM incubated for 48 hrs by sulforhodamine B assay relative to control
Type: functional
Details: read-out: Activity

SMILES	growth at 0.1 µM [%]
CCc1cccc(C)c1NC(=O)c1sc2nc3c(cc2c1N)C(=O)CCC3	91

Test system: HCT-116
Test: Growth inhibition of human HCT-116 cells assessed as cell growth at 1 uM incubated for 48 hrs by sulforhodamine B assay relative to control
Type: functional
Details: read-out: Activity

SMILES	growth at 1 µM [%]
CCc1cccc(C)c1NC(=O)c1sc2nc3c(cc2c1N)C(=O)CCC3	28

Test system: SF-268
Test: Growth inhibition of human SF-268 cells assessed as cell growth at 1 uM incubated for 48 hrs by sulforhodamine B assay relative to control
Type: functional
Details: read-out: Activity

SMILES	growth at 1 µM [%]
CCc1cccc(C)c1NC(=O)c1sc2nc3c(cc2c1N)C(=O)CCC3	54

Test system: LOX IMVI
Test: Growth inhibition of human LOX IMVI cells assessed as cell growth at 1 uM incubated for 48 hrs by sulforhodamine B assay relative to control
Type: functional
Details: read-out: Activity

SMILES	growth at 1 µM [%]
CCc1cccc(C)c1NC(=O)c1sc2nc3c(cc2c1N)C(=O)CCC3	43

Test system: M14
Test: Growth inhibition of human M14 cells assessed as cell growth at 1 uM incubated for 48 hrs by sulforhodamine B assay relative to control
Type: functional
Details: read-out: Activity

SMILES	growth at 1 µM [%]
CCc1cccc(C)c1NC(=O)c1sc2nc3c(cc2c1N)C(=O)CCC3	17

Test system: OVCAR-8
Test: Growth inhibition of human OVCAR-8 cells assessed as cell growth at 1 uM incubated for 48 hrs by sulforhodamine B assay relative to control
Type: functional
Details: read-out: Activity

SMILES	growth at 1 µM [%]
CCc1cccc(C)c1NC(=O)c1sc2nc3c(cc2c1N)C(=O)CCC3	62

Test system: RXF 393
Test: Growth inhibition of human RXF 393 cells assessed as cell growth at 1 uM incubated for 48 hrs by sulforhodamine B assay relative to control
Type: functional
Details: read-out: Activity

SMILES	growth at 1 µM [%]
CCc1cccc(C)c1NC(=O)c1sc2nc3c(cc2c1N)C(=O)CCC3	-12

Test system: Hs-578T
Test: Growth inhibition of human Hs-578T cells assessed as cell growth at 1 uM incubated for 48 hrs by sulforhodamine B assay relative to control
Type: functional
Details: read-out: Activity

SMILES	growth at 1 µM [%]
CCc1cccc(C)c1NC(=O)c1sc2nc3c(cc2c1N)C(=O)CCC3	20

Test system: T47D
Test: Growth inhibition of human T47D cells assessed as cell growth at 1 uM incubated for 48 hrs by sulforhodamine B assay relative to control
Type: functional
Details: read-out: Activity

SMILES	growth at 1 µM [%]
CCc1cccc(C)c1NC(=O)c1sc2nc3c(cc2c1N)C(=O)CCC3	28

Test system: HCC 2998
Test: Growth inhibition of human HCC 2998 cells assessed as cell growth at 100 uM incubated for 48 hrs by sulforhodamine B assay relative to control
Type: functional
Details: read-out: Activity
Outline: as §1

SMILES	growth at 100 µM [%]
CCc1cccc(C)c1NC(=O)c1sc2nc3c(cc2c1N)C(=O)CCC3	10

Test system: MDA-MB-435
Test: Growth inhibition of human MDA-MB-435 cells assessed as cell growth at 100 uM incubated for 48 hrs by sulforhodamine B assay relative to control
Type: functional
Details: read-out: Activity

SMILES	growth at 100 µM [%]
CCc1cccc(C)c1NC(=O)c1sc2nc3c(cc2c1N)C(=O)CCC3	-13

Test system: OVCAR-4
Test: Growth inhibition of human OVCAR-4 cells assessed as cell growth at 100 uM incubated for 48 hrs by sulforhodamine B assay relative to control
Type: functional
Details: read-out: Activity

SMILES	growth at 100 µM [%]
CCc1cccc(C)c1NC(=O)c1sc2nc3c(cc2c1N)C(=O)CCC3	10

Test system: MCF7
Test: Growth inhibition of human MCF7 cells assessed as cell growth at 100 uM incubated for 48 hrs by sulforhodamine B assay relative to control
Type: functional
Details: read-out: Activity

SMILES	growth at 100 µM [%]
CCc1cccc(C)c1NC(=O)c1sc2nc3c(cc2c1N)C(=O)CCC3	-1

Test system: SR
Test: Growth inhibition of human SR cells incubated for 48 hrs by sulforhodamine B assay
Type: functional
Details: not given
Outline: (§2)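 NCI DTP 60-line human tumour panel. Dose-response curves were run only for ligands active in the initial 10 µM screen. GI50 (concentration giving 50% of maximal inhibition of proliferation) and TGI (concentration giving total growth inhibition) were derived from these curves.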

SMILES	GI50 [nM]	LC50 [nM]	TGI [nM]
CCc1cccc(C)c1NC(=O)c1sc2nc3c(cc2c1N)C(=O)CCC3	403	> 100000	≥ 100000

Test system: SNB-75
Test: Growth inhibition of human SNB-75 cells incubated for 48 hrs by sulforhodamine B assay
Type: functional
Details: not given
Outline: as §2

SMILES	GI50 [nM]	LC50 [nM]
CCc1cccc(C)c1NC(=O)c1sc2nc3c(cc2c1N)C(=O)CCC3	212	> 100000

Test system: MDA-MB-435
Test: Growth inhibition of human MDA-MB-435 cells incubated for 48 hrs by sulforhodamine B assay
Type: functional
Details: not given
Outline: (§3)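 NCI60 panel at the NCI Developmental Therapeutics Program. Only compounds active in the 10 µM screen went to dose-response testing. GI50, the concentration giving 50% of maximal inhibition of proliferation, and TGI, the concentration giving total growth inhibition, were derived from the dose-response curves.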

SMILES	GI50 [nM]
CCc1cccc(C)c1NC(=O)c1sc2nc3c(cc2c1N)C(=O)CCC3	148

Same assay, conditions: read-out: LC50 (the source's name)

SMILES	CC50 [nM]
CCc1cccc(C)c1NC(=O)c1sc2nc3c(cc2c1N)C(=O)CCC3	> 100000

Test system: SK-MEL-28
Test: Growth inhibition of human SK-MEL-28 cells incubated for 48 hrs by sulforhodamine B assay
Type: functional
Details: not given
Outline: as §2

SMILES	GI50 [nM]	LC50 [nM]	TGI [nM]
CCc1cccc(C)c1NC(=O)c1sc2nc3c(cc2c1N)C(=O)CCC3	133	> 100000	> 100000

Test system: OVCAR-5
Test: Growth inhibition of human OVCAR-5 cells incubated for 48 hrs by sulforhodamine B assay
Type: functional
Details: not given
Outline: as §2

SMILES	GI50 [nM]	TGI [nM]
CCc1cccc(C)c1NC(=O)c1sc2nc3c(cc2c1N)C(=O)CCC3	2600	> 100000

Same assay, conditions: read-out: LC50 (the source's name)

SMILES	CC50 [nM]
CCc1cccc(C)c1NC(=O)c1sc2nc3c(cc2c1N)C(=O)CCC3	> 100000

Test system: OVCAR-8
Test: Growth inhibition of human OVCAR-8 cells incubated for 48 hrs by sulforhodamine B assay
Type: functional
Details: not given
Outline: as §2

SMILES	GI50 [nM]	TGI [nM]
CCc1cccc(C)c1NC(=O)c1sc2nc3c(cc2c1N)C(=O)CCC3	2130	≥ 100000

Same assay, conditions: read-out: LC50 (the source's name)

SMILES	CC50 [nM]
CCc1cccc(C)c1NC(=O)c1sc2nc3c(cc2c1N)C(=O)CCC3	> 100000

Test system: CAKI-1
Test: Growth inhibition of human CAKI-1 cells incubated for 48 hrs by sulforhodamine B assay
Type: functional
Details: not given
Outline: as §1

SMILES	GI50 [nM]	TGI [nM]
CCc1cccc(C)c1NC(=O)c1sc2nc3c(cc2c1N)C(=O)CCC3	511	> 100000

Same assay, conditions: read-out: LC50 (the source's name)

SMILES	CC50 [nM]
CCc1cccc(C)c1NC(=O)c1sc2nc3c(cc2c1N)C(=O)CCC3	> 100000

Test system: MCF7
Test: Growth inhibition of human MCF7 cells incubated for 48 hrs by sulforhodamine B assay
Type: functional
Details: not given
Outline: as §3

SMILES	GI50 [nM]	TGI [nM]
CCc1cccc(C)c1NC(=O)c1sc2nc3c(cc2c1N)C(=O)CCC3	360	≥ 100000

Same assay, conditions: read-out: LC50 (the source's name)

SMILES	CC50 [nM]
CCc1cccc(C)c1NC(=O)c1sc2nc3c(cc2c1N)C(=O)CCC3	> 100000
